The term GI50 denotes the concentration giving 50% growth inhibition.

Structures are written as SMILES. The source made the active and inactive calls. The calls are words filed in the database; no cut-off is given here. Bounds are passed on as bounds.

18 molecules from ChEMBL document CHEMBL5335790, “Design, synthesis and biological evaluation of novel 2,4-thiazolidinedione derivatives able to target the human BAG3 protein” (Eur J Med Chem, 2023) can be followed below.

For test [1], the target named is BAG family molecular chaperone regulator 3 (Homo sapiens, UniProt O95817). Kind of test: Binding affinity to CM4 sensorchip immobilized C-terminal His tagged human BAG3 transfected in HEK293T cells at 50 uM by SPR analysis. In a few lines:
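SPR screen on BAG3-His amine-coupled to a CM4 chip at 60 µg/mL in pH 2.8 acetate. Compound at 50 µM in PBS with 5% DMSO and 0.05% P20 was injected for 90 s at 30 µL/min, then washed. Chip regenerated with 10 mM glycine pH 3. Bound RU read at equilibrium against a void flow cell; 3–10 repeats, mean ± SEM.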

The subject of test [2] is HD-MB03. Kind of test: Antiproliferative activity against human HD-MB03 cells assessed as cell growth inhibition incubated for 72 hrs by resazurin dye based analysis. It is filed as functional. In a few lines:
(§1)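 Cells seeded at 2000/well, treated 24 h later with compounds in a 6-point 2-fold dose series, duplicate wells, two independent experiments. After 72 h, resazurin was added at 44 µM final for 3 h at 37 °C and fluorescence was read at 590 nm. Viability was normalized to 1 µM bortezomib (positive) and 0.5% DMSO (negative) controls. GI50 is the mean ± SEM of dose-response curves.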
A general note: Alamar Blue is a resazurin reagent that responds to reducing activity.

The test system of test [3] is RS4-11. Kind of test: Antiproliferative activity against human RS4-11 cells assessed as cell growth inhibition incubated for 72 hrs by resazurin dye based analysis. It is filed as functional. The essentials:
as §1

The subject of test [4] is A549. Kind of test: Antiproliferative activity against human A549 cells assessed as cell growth inhibition incubated for 72 hrs by resazurin dye based analysis. It is filed as functional. In a few lines: as §1

Sequence of BAG family molecular chaperone regulator 3 (O95817 whole entry): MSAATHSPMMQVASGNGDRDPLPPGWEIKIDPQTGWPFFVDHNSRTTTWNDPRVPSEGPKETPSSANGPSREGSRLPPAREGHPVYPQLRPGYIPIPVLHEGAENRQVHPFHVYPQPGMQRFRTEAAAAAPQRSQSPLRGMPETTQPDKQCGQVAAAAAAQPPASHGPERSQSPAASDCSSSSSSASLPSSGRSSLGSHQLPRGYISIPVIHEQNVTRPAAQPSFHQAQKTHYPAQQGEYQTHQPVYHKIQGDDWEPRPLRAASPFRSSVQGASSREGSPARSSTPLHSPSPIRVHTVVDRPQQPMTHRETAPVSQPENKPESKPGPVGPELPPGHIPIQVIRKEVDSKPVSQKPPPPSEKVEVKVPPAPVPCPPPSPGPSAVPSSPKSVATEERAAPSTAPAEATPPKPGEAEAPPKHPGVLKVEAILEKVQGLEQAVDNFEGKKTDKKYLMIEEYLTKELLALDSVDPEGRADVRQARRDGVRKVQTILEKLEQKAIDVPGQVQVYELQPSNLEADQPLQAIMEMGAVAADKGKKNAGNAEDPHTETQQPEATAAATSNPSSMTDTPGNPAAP

Regarding `CCOC(=O)CN1C(=O)S/C(=C\c2cccc(O)c2)C1=O`, the outcome in test [1] was inactive. In addition, the GI50 in test [2] was 40.7 µM; in test [3], 55 µM; in test [4] it was above 100 µM.

Consider `O=C(CN1C(=O)S/C(=C\c2ccc(O)c(O)c2)C1=O)OCc1ccccc1`, for which the outcome in test [1] was inactive.

Turning to `CCOC(=O)CN1C(=O)S/C(=C\c2ccc(O)cc2)C1=O`, the outcome in test [1] was inactive. In addition, the GI50 in test [2] is 29.5 µM; in test [3], above 100 µM; in test [4] it was above 100 µM.

Consider `CCOC(=O)CN1C(=O)S/C(=C(/C)c2ccc(O)c(O)c2)C1=O`, for which, in test [1], the outcome was inactive. Moreover, the GI50 in test [2] is 6.4 µM; in test [3], 7.25 µM; in test [4] it was 44.2 µM.

As for `CCOC(=O)CN1C(=O)S/C(=C\c2ccc(O)c(F)c2)C1=O`, in test [1], the outcome was inactive. For the same molecule, the GI50 is 58.3 µM in test [2], above 100 µM in test [3] and above 100 µM in test [4].

With `CCOC(=O)C(C)N1C(=O)S/C(=C\c2ccc(O)c(Cl)c2)C1=O` (racemic), in test [1], the result was inactive. Further, the GI50 in test [2] worked out at 26.5 µM; in test [3], 38.1 µM; in test [4], 49.4 µM.

Take `CCOC(=O)CN1C(=O)S/C(=C\c2ccc3c(c2)OCCO3)C1=O`: the outcome in test [1] was inactive. For the same molecule, the GI50 in test [2], in test [3] and in test [4] was above 100 µM each time.

For `CCNC(=O)C(C)N1C(=O)S/C(=C\c2ccc(O)c(O)c2)C1=O` (racemic), the outcome in test [1] was inactive. Also, the GI50 turned out to be 53.1 µM in test [2], 24.8 µM in test [3] and 70.9 µM in test [4].

`CCOC(=O)CN1C(=O)S/C(=C\c2ccc(OC)c(OC)c2)C1=O`: in test [1], the result was inactive. The GI50 in test [2] is 45 µM; in test [3], above 100 µM; in test [4], above 100 µM.

With `CCOC(=O)CN1C(=O)S/C(=C\c2ccc(Cl)c(Cl)c2)C1=O`, in test [1], the result was inactive. The GI50 in test [2], in test [3] and in test [4] was above 100 µM each time.

Take `CCOC(=O)CN1C(=O)S/C(=C\c2ccc(OC)nc2)C1=O`: the result in test [1] was inactive. The GI50 is 41.1 µM in test [2], above 100 µM in test [3] and above 100 µM in test [4].

As to `CC(C(=O)N1CCOCC1)N1C(=O)S/C(=C\c2ccc(O)c(O)c2)C1=O` (racemic), the outcome in test [1] was inactive. Moreover, the values for the GI50 in test [2], in test [3] and in test [4] were 48.7 µM, 14.1 µM and 47.9 µM, respectively.

Regarding `CC(C(=O)N1CC2(COC2)C1)N1C(=O)S/C(=C\c2ccc(O)c(O)c2)C1=O` (racemic), the result in test [1] was inactive. The GI50 in test [2], in test [3] and in test [4] was above 100 µM throughout.

Regarding `CCOC(=O)C(C)N1C(=O)S/C(=C\c2cc(F)c(O)c(F)c2)C1=O` (racemic), the outcome in test [1] was inactive. The GI50 in test [2], in test [3] and in test [4] was above 100 µM each time.

In the case of `CCOC(=O)C(C)N1C(=O)S/C(=C\c2ccc(O)nc2)C1=O` (racemic), the result in test [1] was inactive. The GI50 in test [2], in test [3] and in test [4] was above 100 µM in each case.

For `CCOC(=O)CN1C(=O)S/C(=C\c2ccc(F)cc2)C1=O`, the result in test [1] was inactive. Also, the GI50 was 34.7 µM in test [2], above 100 µM in test [3] and above 100 µM in test [4].

For the molecule `CCOC(=O)C(C)N1C(=O)/C(=C/c2ccc(O)c(O)c2)N(C)C1=O` (stereo not drawn), in test [1], the outcome was inactive. The figures for the GI50 in test [2], in test [3] and in test [4] were 53.3 µM, 17.8 µM and 52.6 µM, respectively.

Take `CCOC(=O)C(C)N1C(=O)S/C(=C\c2ccc(NS(C)(=O)=O)cc2)C1=O` (racemic): the GI50 is 17.6 µM in test [2], 50.3 µM in test [3] and above 100 µM in test [4].
